Data taken from article PMC8161485 (ACS Central Science, 2021).
Positions count from the first letter of the chain named.

How the values were obtained:
[1] = system: AML02 primary AML specimen; assay: Cell viability of primary AML specimen AML02; assay type: cell-based; settings: Homo sapiens, read-out: AML02 LC50
Procedure, shortened: (§1)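 Primary AML samples came from consenting donors. Live mononuclear cells were isolated on a Ficoll-Paque density gradient and cryopreserved, with 40–70% viability after thawing. Cells were kept at 37 °C, humidified, 5% CO2.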

P450BM3 variant FL#62 = molecular target: T1, P450BM3 variant FL#62 (Priestia megaterium, UniProt P14779, A181T/A185V/A198V/A291V/A83V/E253G/F206C/F82S/F88A/H237Q/L354V/P143S/R256S/S227R/T176I/V79A); assay: Heme spin shift binding of MCL to P450 variant FL#62; set-up: species or system Bacillus megaterium
T1 sequence (P14779 1-1049 V79A/F82S/A83V/F88A/P143S/T176I/A181T/A185V/A198V/F206C/S227R/H237Q/E253G/R256S/A291V/L354V): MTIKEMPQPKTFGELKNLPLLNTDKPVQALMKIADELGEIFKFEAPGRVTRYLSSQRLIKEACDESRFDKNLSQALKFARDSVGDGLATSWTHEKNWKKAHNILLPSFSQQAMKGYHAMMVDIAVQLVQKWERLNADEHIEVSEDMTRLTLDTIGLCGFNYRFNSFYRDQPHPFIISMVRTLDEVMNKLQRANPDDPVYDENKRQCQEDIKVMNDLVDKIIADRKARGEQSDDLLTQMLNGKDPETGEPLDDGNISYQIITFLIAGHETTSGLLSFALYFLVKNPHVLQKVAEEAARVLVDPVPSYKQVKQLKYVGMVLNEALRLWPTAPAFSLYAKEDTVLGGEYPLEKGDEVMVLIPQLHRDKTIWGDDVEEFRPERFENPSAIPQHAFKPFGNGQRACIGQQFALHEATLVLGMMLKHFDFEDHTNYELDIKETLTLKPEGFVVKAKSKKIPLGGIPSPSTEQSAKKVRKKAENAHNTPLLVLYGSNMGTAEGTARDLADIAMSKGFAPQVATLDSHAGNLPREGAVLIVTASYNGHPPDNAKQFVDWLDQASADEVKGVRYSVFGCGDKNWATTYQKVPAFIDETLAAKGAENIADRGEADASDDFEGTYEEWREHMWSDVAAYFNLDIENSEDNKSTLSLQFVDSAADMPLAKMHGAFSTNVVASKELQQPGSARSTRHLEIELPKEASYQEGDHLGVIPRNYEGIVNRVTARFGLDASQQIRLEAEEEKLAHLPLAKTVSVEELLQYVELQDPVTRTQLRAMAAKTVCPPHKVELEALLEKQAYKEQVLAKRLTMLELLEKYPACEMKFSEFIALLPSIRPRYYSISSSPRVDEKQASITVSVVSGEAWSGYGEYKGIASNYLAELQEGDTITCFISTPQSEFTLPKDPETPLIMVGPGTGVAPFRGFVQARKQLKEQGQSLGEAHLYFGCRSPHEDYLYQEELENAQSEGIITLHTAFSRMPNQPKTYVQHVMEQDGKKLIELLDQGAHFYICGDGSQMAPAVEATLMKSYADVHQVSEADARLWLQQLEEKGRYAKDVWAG
Procedure, shortened: (§2)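 Purified P450 (3 μM) in 50 mM potassium phosphate, pH 8.0, titrated with test compound (5–2000 μM) from a 50 mM ethanol stock. A difference spectrum (350–500 nm) was taken at each step. Absorbance change at 390/420 nm (high/low spin) was plotted against concentration, with KD from a nonlinear 1:1 binding fit. At least triplicate, room temperature.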

[2] = system: AML03 primary AML specimen; assay: Cell viability of primary AML specimen AML03; assay type: cell-based; settings: Homo sapiens, read-out: AML03 LC50
Procedure, shortened: as §1

heme oxygenase 1 (HO-1) = assay: Induction of heme oxygenase 1 in primary AML specimens; assay type: cell-based, human; settings: compared to vehicle-only control
P450BM3 variant V-F10 = molecular target: T2, P450BM3 variant V-F10 (Priestia megaterium, UniProt P14779, A181T/A185V/A198V/A291V/E253G/F206C/F82V/F88A/H237Q/L354V/P143S/R256S/S227R/T176I/V79F); assay: Heme spin shift binding of MCL to P450 variant V-F10; set-up: species or system Bacillus megaterium
T2 sequence (P14779 1-1049 V79F/F82V/F88A/P143S/T176I/A181T/A185V/A198V/F206C/S227R/H237Q/E253G/R256S/A291V/L354V): T1 sequence (P14779 1-1049 V79A/F82S/A83V/F88A/P143S/T176I/A181T/A185V/A198V/F206C/S227R/H237Q/E253G/R256S/A291V/L354V) with A79F, S82V, V83A
Procedure, shortened: as §2

[3] = system: AML01 primary AML specimen; assay: Cell viability of primary AML specimen AML01; assay type: cell-based; settings: Homo sapiens, AML01, read-out: AML01 LC50
Procedure, shortened: as §1

M9-ENL1 cells = assay: Cell viability of M9-ENL1 cells, Annexin V / 7-AAD flow cytometry; assay type: cell-based, human; settings: 20 μM, 24 h

Structure (SMILES): C=C1C(=O)O[C@H]2[C@H]1CCC(C)=C1CC[C@@](C)(O)[C@@H]12 [MCL, micheliolide]
- CC50 [1]: 20.3 µM
- Kd (P450BM3 variant FL#62): 61 ± 3 µM
- CC50 [2]: 15.7 µM
- induction of heme oxygenase 1 (HO-1) (heme oxygenase 1 (HO-1)): Dose-dependent induction
- Kd (P450BM3 variant V-F10): 88 ± 18 µM
- CC50 [3]: 18.8 µM
- reduction in cell viability (M9-ENL1 cells): 50%
